# Results: ChEMBL document CHEMBL4513216, “Probing the Open Global Health Chemical Diversity Library for Multistage-Active Starting Points for Next-Generation Antimalarials” (ACS Infect Dis, 2020)
# Test: Toxicity liver stage against HepG2, at 10uM
# Type: cell-based
# Design: test concentration 10 uM, cell line HepG2-A16-CD81EGFP
# Conditions: human, HepG2-A16-CD81EGFP cells; read-out: INHIBITION
# In short: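 Uninfected HepG2-A16-CD81EGFP cells, 3 × 10^3 per well, 1536-well, plated on prespotted compound at 10 μM final, parasite-free screening media added to match infected plates; puromycin 10 μM positive, DMSO 0.5% negative; run in parallel with 48 h PbLuc assay at 37 °C, 5% CO2; viability by CellTiter-Glo luminescence, normalized to controls.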
row,Structure (SMILES),cytotoxicity at 10 µM
1,Cc1nc(Oc2ccccc2Cl)sc1C(=O)O,-11.9%
2,CC1=Nc2c(c(=O)[nH]n2C2CCCCC2)C(c2cccnc2)S1 (configuration not stated),6.72%
3,Cc1nccn1CC1CCN(C(=O)c2cccs2)CC1,-14.2%
4,COc1ccc(S(=O)(=O)NCCn2cnc(C)cc2=O)cc1C,7.69%
5,CC1c2ncc(COCC3CC3)n2CCN1S(=O)(=O)N(C)C (configuration not stated),18.4%
6,COCCO[C@H]1CCN(C(=O)c2ccoc2C)[C@H]1Cc1cnn(C)c1,-6.98%
7,O=C([C@@H]1C[C@@H]2CCN(Cc3ccco3)C[C@H]2O1)N1CCCO1,4.78%
8,COc1ccc(-c2cc3nn(CC(N)=O)c(=O)n3c(C)n2)cc1,-5.29%
9,CC(C)N1C(=O)CC(N2CCN(c3ccc(F)cc3)CC2)C1=O (configuration not stated),8.44%
10,CCOc1nc2cccnc2n(CC(=O)NCCOC)c1=O,-7.84%
11,COc1ccccc1NC(=O)NCC(O)(c1ccccc1)C1CC1 (configuration not stated),-19.5%
12,O=c1ccc(-c2cccs2)nn1CN1CCCCCC1,-5.51%
13,COCc1cnc2n1CCN(C(=O)C1=CCCCC1)C2C (configuration not stated),-2.93%
14,O=C(CC1CC1)N1CCn2cc(Cn3cncn3)nc2C1,-8.87%
15,CCN(Cc1ccncc1)S(C)(=O)=O,14.4%
16,COCc1cccc(S(=O)(=O)Nc2ncc(C)s2)c1,-8.13%
17,O=C1CCC(c2nc(C3CCN(C(=O)C4CC4)CC3)no2)N1 (configuration not stated),-1.7%
18,O=C(c1cnco1)N1CCC(Cc2cnc3ccccc3c2)CC1,5.08%
19,CC(=O)NCCc1cc2nc(-c3ccncc3)ccn2n1,2.95%
20,Cc1cc(C(F)(F)F)nc(C2(C)CCCN2CC(N)=O)n1 (configuration not stated),6.62%
21,CC(C)(C)c1nnc2n1C(C(=O)N1CCN(c3ncccn3)CC1)CC2 (configuration not stated),-7.46%
22,CN1CCN(c2ccccc2CNC(=O)Cc2ccccc2F)CC1,-1.1%
23,COCCCNC(=O)Nc1ccc(OCc2noc(C3CC3)n2)cc1,7.04%

row,Structure (SMILES),cytotoxicity at 10 µM
1,Cc1cc(C(F)(F)F)c2c(=O)n(Cc3ccon3)n(C)c2n1,5.85%
2,CCCC(=O)Nc1cnn(CC(=O)Nc2ccc(SC)cc2)c1,-8.81%
3,CCOc1ccc(C(=O)NCc2ccnc(N3CCN(C)CC3)c2)cn1,0.935%
4,N#Cc1ccc(NCCS(=O)(=O)N2CCc3ccccc32)nc1,-8.69%
5,CC(C)c1noc(CNc2cccc(-c3nnnn3C)c2)n1,-5.47%
6,O=C(CCNc1ncccn1)NCc1csc(Br)c1,5.15%
7,CCCC(=O)N1CCCN(C(=O)Nc2ccc(C)s2)CC1,-1.24%
8,CC(C)c1cc(C(=O)N2CCN(Cc3ccco3)CC2)n[nH]1,2.18%
9,CCCc1n[nH]c(C2CN(C(=O)c3cc(C4CC4)on3)CCO2)n1 (configuration not stated),0.471%
10,Cc1cc(C)n(CC2CN(Cc3ccc4c(c3)OCCO4)CCO2)n1 (configuration not stated),-22.3%
11,c1ccc(-c2nnc3ccc(N4CCC5(CCOC5)C4)nn23)cc1 (configuration not stated),7.12%
12,CC(C)C(NC(=O)c1ccccc1)C(=O)N1CCC2(CC1)OCCO2 (configuration not stated),5.44%
13,CCC(C)NC(=O)c1cc(S(N)(=O)=O)c(Br)s1 (configuration not stated),-4.38%
14,Cc1nc2n(n1)CC(NCC(=O)NCC1(c3ccccc3)CC1)CC2 (configuration not stated),-6.52%
15,O=C(C1CCCN(Cc2cccc(F)c2)C1)N1CCc2sccc2C1 (configuration not stated),-0.23%
16,Cc1[nH]ncc1C(C)NCc1cccnc1 (configuration not stated),-0.98%
17,Cc1cc(C)c(CCNC(=O)NCCCC(N)=O)c(C)c1,-1.24%
18,CC(=O)NCC1CCN(C(=O)c2ccc(Sc3ccccn3)cc2)CC1,9.15%
19,CC(=O)N1CCN(C(=O)c2ccc(Sc3ccccn3)cc2)CC1,10.7%
20,CC(Cn1cccn1)NC(=O)N(C)Cc1ccc(C(N)=O)cc1 (configuration not stated),3.37%
21,CC(C)COCCC(=O)Nc1cccnc1-n1cncn1,1.28%
22,CC1CN(C)CCN1C(=O)Nc1nc(-c2ccco2)cs1 (configuration not stated),-5.02%
23,CCC1CN(C)c2ccccc2CN1C(=O)Nc1ccc(C)cc1 (configuration not stated),4.01%

row,Structure (SMILES),cytotoxicity at 10 µM
1,Cc1cnc(CN(Cc2ccccc2)CC2CCOCC2)cn1,15.6%
2,COc1ccc(C(=O)NS(C)(=O)=O)cc1-c1ccccc1,-0.0142%
3,Cc1noc(CCCNC(=O)N2CCc3ccccc3C2CO)n1 (configuration not stated),8.69%
4,O=C(NCCNc1ncccn1)N1CCCC(C(F)(F)F)C1 (configuration not stated),1.05%
5,CC(C)NC(=O)N1CCC(n2ccc(C(F)(F)F)n2)CC1,3.02%
6,Cc1cccc(CNC(=O)CNc2cc(CO)ccc2Cl)c1,1.73%
7,CN(C)c1ccc(CNC(=O)c2ccc(Cl)cc2F)cc1,-8.33%
8,Cc1cc(CNC(=O)N2CCN(c3ccccc3)CC2)no1,5.27%
9,Cc1cccc(S(=O)(=O)N2Cc3nccn3CC(CN(C)C)C2)c1 (configuration not stated),-105%
10,COCCN1C[C@@H]2CN(c3cnccn3)C[C@@H]2C1=O,-104%
11,CNC(=O)c1nc2c(s1)CCN(C(=O)Cc1ccc(OC)cc1)CC2,4.76%
12,Cc1nnc([C@@H]2CC[C@@H]3[C@@H](CCN3S(=O)(=O)c3cccnc3)O2)o1,0.462%
13,Cc1ccc(-c2nc3cc(S(=O)(=O)N4CCCC4)ccc3n2C)o1,1.38%
14,COCCNC(=O)CCC1CCN(Cc2cccc(SC)c2)CC1,14.6%
15,Cc1cc(NCc2noc(C(C)C)n2)nc(-c2ccccc2)n1,11%
16,Cc1nn(C)cc1C(=O)N1CCCC(c2nccn2CC2CCC2)C1 (configuration not stated),2.52%
17,CSCC(=O)N[C@H]1CC[C@H](Nc2nccc(-c3ccncc3)n2)C1,11.8%
18,Cn1c(N2CC[C@H](O)C2)nc2cc(C(N)=O)ccc21,5.83%
19,Cc1cc(C)c2[nH]c(=O)c(CN3CCC(O)(CN(C)C)C3)cc2c1 (configuration not stated),-2.99%
20,COc1ccc(C(=O)N2CCC(Oc3ccc(C)cc3)(C(=O)O)CC2)o1,9.68%
21,CCCc1nc(CN(CC)Cc2ccc(O)c(C(=O)O)c2)no1,-6.33%
22,Cn1cc2ncn(CCCOc3cccnc3)c(=O)c2n1,-5.18%
23,COCc1nc(N2CCC(CCO)CC2)c2cnn(C)c2n1,1.22%

row,Structure (SMILES),cytotoxicity at 10 µM
1,COc1ccc(O)c(C(=O)NCC2CCCN(C3CCOCC3)C2)c1 (configuration not stated),-3.23%
2,Cc1cccc2sc(NC(=O)CN3CCC(C)CC3)nc12,2.89%
3,CCC(=O)N1CCc2[nH]cnc2C12CCN(C(=O)c1snnc1C)CC2,13.9%
4,O=C1CC(c2cccs2)c2cnn(C3CCCC3)c2N1 (configuration not stated),23.3%
5,CNc1cc(CNC(=O)c2ccccc2)nc(-c2ccncc2)n1,0.462%
6,COc1c(C2CCCN2C(=O)c2cc(C)on2)c(C)nn1C (configuration not stated),0.407%
7,COc1ccc(S(=O)(=O)NC(=O)COC2CCCCC2)cc1,-1.64%
8,CCOc1ccc(Cl)c(C(=O)N2CCN(CC(O)CC)CC2)n1 (configuration not stated),-4.85%
9,CC(C)c1ncncc1C(=O)N1CCCN(Cc2ccccc2)CC1,-6.9%
10,Cc1cc(CN2CCN(C(=O)NCc3cccs3)CC2)on1,-1.68%
11,CC1CN(CCOc2ccccc2C#N)CCN1Cc1nccn1C (configuration not stated),-10.8%
12,COc1cc(C(=O)N(Cc2cnn(C)c2)C(C)C)ccc1C,-3.14%
13,CC(C)N1CCN(C(=O)c2ccc(Cn3ccccc3=O)o2)CC1,-13.1%
14,Cc1nnc2n1CCN(Cc1csc(-c3ccsc3)n1)C2,-12.4%
15,COc1ccc(Cl)cc1NCCC(=O)NCCNc1cnccn1,-10.3%
16,CCc1noc(CN(Cc2ccc3c(c2)OCO3)C2CCCC2)n1,-0.315%
17,Cc1noc(C)c1CN(C)C(=O)NC1CCCN(S(C)(=O)=O)C1 (configuration not stated),-13.9%
18,COc1ccc(CC(=O)NC2CCN(CC(F)F)CC2)cc1OC,-8.48%
19,Clc1cccc(OCCCN2CCOC(Cn3cncn3)C2)c1 (configuration not stated),-3.78%
20,COCc1nc(CN2CCOC(CNc3cccnn3)C2)cs1 (configuration not stated),-4.71%
21,CCc1nc(CN(C)C2CCN(CCn3cccn3)C2)no1 (configuration not stated),-2.21%
22,CN1CCN(C(=O)c2cnn(-c3ccccc3Cl)c2)CC1,-5.51%
23,O=C(NCC(F)(F)F)c1ccc(-c2ccco2)[nH]c1=O,-21.6%

row,Structure (SMILES),cytotoxicity at 10 µM
1,Cc1ccc2oc(C(=O)N3CCc4nnc(N(C)C)cc4C3)cc2n1,-3.25%
2,CC(C)n1ccnc1CN1CCCN(C(=O)CC2C=CCC2)CC1 (configuration not stated),3.08%
3,CC(NCc1cccnc1)c1ccc(OCC(=O)NC2CC2)cc1 (configuration not stated),2.36%
4,Cc1cc(CN(Cc2cccs2)CC2CCCO2)no1 (configuration not stated),2.86%
5,O=C(NCc1nncn1-c1ccccc1)C1CC(=O)N(CC2CC2)C1 (configuration not stated),-2.97%
6,Cc1cc(C2CCCN(C(=O)c3ccc(C)[nH]c3=O)C2)n[nH]1 (configuration not stated),-5.65%
7,Cn1cc(-c2nc(CN3CCc4c(ncn4C4CC4)C3)cs2)cn1,-17.6%
8,CCc1ccc(OCC(O)CN2CCN(S(C)(=O)=O)CC2)cc1 (configuration not stated),7.07%
9,CN(C)c1cc(CNC(=O)c2ccc(=O)[nH]n2)ccn1,0.962%
10,Cc1cnn(CC2CCCN2C(=O)CCc2ccsc2)c1 (configuration not stated),-1.64%
11,c1ccc(CN2CCOC3(CCN(c4ncccn4)CC3)C2)nc1,-2.42%
12,CN(C)CCN1CCOCC2(C1)CN(Cc1nccs1)CCO2 (configuration not stated),6%
13,COC[C@@H]1CCC[C@@]12CN(Cc1ccc(C)s1)CCO2,6.76%
14,Cc1nc(CN2CCC3(CC2)CC(=O)N(C)c2ccccc23)cs1,0.0115%
15,CN1[C@H](CN2CCCC2)C[C@@H]2CN(C(=O)c3cccn3C)CC[C@@H]21,5.57%
16,COc1nn(C)c2c1CCCN(C(=O)c1cccc3cccnc13)C2,-104%
17,COCCN1C[C@@H]2CN(Cc3cccc(C)n3)C[C@@H]2C1=O,6.66%
18,O=C(Cc1cccc(F)c1)N1CCc2ncnc(NC3CC3)c2CC1,-98.5%
19,COCCN1C(=O)CCC12CCN(c1ncc(F)cn1)CC2,0.632%
20,O=C(CCn1cncn1)N1C[C@@H]2CC[C@H]1CN(Cc1cccnc1)C2,7.39%
